Data on two compounds can be found in ChEMBL document CHEMBL1141164, “Design and synthesis of a series of melamine-based nitroheterocycles with activity against Trypanosomatid parasites” (J Med Chem, 2005).

The term IC50 denotes the point on the concentration scale where inhibition reaches its midpoint. A higher IC50 goes with weaker potency in that assay. Usually inhibition in vivo stands for the drop in the measured response relative to a control, in per cent.

Assay [1] concerns Trypanosoma brucei brucei. The assay is described as follows: In vitro inhibitory concentration against blood stream Trypanosoma brucei brucei AT1 knockout mutant with a non functional P2 transporter incubated for 72 h at 37 degree C. It is filed as organism-based. In short, it runs like this:
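Bloodstream T. b. brucei trypomastigotes, wild type or P2 transporter knockout (TbAT1-/-), were tested side by side. Viability was read by Alamar Blue fluorescence and IC50 values were determined.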

The subject of assay [2] is Trypanosoma cruzi. The assay is described as follows: In vivo percent inhibition of compound at a dose of 50 mg/kg, i.p., for 5 doses in mice infected with Trypanosoma cruzi. The following applies: ip.
Assay [3] relates to Mus musculus. The assay is described as follows: In vivo antitrypanosomal activity at a dose of 4*20 mg/kg, i.p., in mice infected with Trypanosoma brucei brucei STIB 795 strain, measured as survival days (control 7 days). In kind it is functional.
Assay [4] concerns Trypanosoma brucei rhodesiense. As to the kind of experiment: Inhibitory concentration in vitro against blood stream Trypanosoma brucei rhodesiense incubated for 72 hr at 37 degree C. It is filed as functional, organism-based. An outline of the steps: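 T. b. rhodesiense STIB900 trypomastigotes, a 1982 human isolate from Tanzania, grown in minimum essential medium with 2-mercaptoethanol and 15% heat-inactivated horse serum. Drug dilutions 90 to 0.123 μg/mL, 72 h at 37 °C, 5% CO2.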

Assay [5] relates to Mus musculus. The assay is described as follows: In vivo antitrypanosomal activity at a dose of 4*20 mg/kg, i.p., in mice infected with Trypanosoma brucei brucei STIB 795 strain; 0/4. In kind it is functional.
Assay [6] relates to Trypanosoma brucei brucei. As to the kind of experiment: In vitro inhibitory concentration against blood stream Trypanosoma brucei brucei AT1 wild type incubated for 72 h at 37 degree C. In kind it is functional, organism-based. An outline of the steps: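 Wild-type T. b. brucei trypomastigotes, tested alongside the P2 knockout (TbAT1-/-). Alamar Blue viability assay used to derive IC50 values.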

The subject of assay [7] is Trypanosoma cruzi. The assay is described as follows: In vivo activity at a dose of 50 mg/kg, i.p., for 5 doses in mice infected with Trypanosoma cruzi, measured as survival days (control 13 days). The following applies: route intraperitoneal.
Assay [8] relates to Leishmania donovani. The assay is described as follows: Inhibitory concentration in vitro against intracellular amastigotes of Leishmania donovani in mouse peritoneal macrophages incubated for 96 hr at […]; tox is toxic to macrophages.
A further assay concerns L6. As to the kind of experiment: Concentration causing cytotoxicity to 50% of L-6 rat skeletal myoblasts. It is filed as functional, cell-based. In short, it runs like this:
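L-6 rat skeletal myoblasts run in the same Alamar Blue assay as the trypanosome screen. Serial dilutions spanning 90 to 0.123 μg/mL, 72 h at 37 °C under 5% CO2, then Alamar Blue for a further 2–4 h. Fluorescence read at ex 536/em 588 nm and expressed as % of control to give IC50.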

In assay [9] the test system is Trypanosoma cruzi. As to the kind of experiment: In vitro inhibitory concentration against intracellular amastigotes of Trypanosoma cruzi in rat skeletal myoblasts incubated for 37 degree C for 4 days. In kind it is functional, organism-based. The following applies: 96 h. An outline of the steps:
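L-6 myoblasts seeded at 2000 cells/well in RPMI 1640 with 10% FBS and 2 mM L-glutamine. After 24 h, 5000 T. cruzi Tulahuen C2C4 (LacZ) trypomastigotes added with serial drug dilution. Incubated 4 days at 37 °C in 5% CO2, then CPRG/Nonidet added.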

Assay [10] deals with Trypanosoma brucei. As to the kind of experiment: Inhibitory concentration against wild-type (427) Trypanosoma brucei. It is filed as functional, organism-based.
For assay [11], the system named is Mus musculus. The assay is described as follows: In vivo antitrypanosomal activity at a dose of 4*20 mg/kg, i.p., in mice infected with Trypanosoma brucei rhodesiense STIB 900 strain; 2/4. In kind it is functional.
Assay [12] concerns Mus musculus. The assay is described as follows: In vivo antitrypanosomal activity at a dose of 4*20 mg/kg, i.p., in mice infected with Trypanosoma brucei brucei STIB 795 strain; 4/4. It is filed as functional.
Assay [13] deals with Trypanosoma brucei. The assay is described as follows: Inhibitory concentration against RAD51-/- mutant Trypanosoma brucei.
Assay [14] has as its system Mus musculus. As to the kind of experiment: In vivo antitrypanosomal activity at a dose of 4*20 mg/kg, i.p., in mice infected with Trypanosoma brucei rhodesiense STIB 900 strain, measured as survival days (control 7 days). In kind it is functional.
In assay [15] the test system is Trypanosoma cruzi. The assay is described as follows: In vivo activity at a dose of 50 mg/kg, i.p., for 5 doses in mice infected with Trypanosoma cruzi, measured as survival days (control 13 days). The following applies: ip, 312 h.
Assay [16] deals with Leishmania donovani. The assay is described as follows: Inhibitory concentration in vitro against intracellular amastigotes of Leishmania donovani in mouse peritoneal macrophages incubated for 96 hr at 27 degree C.
The test system of assay [17] is Trypanosoma cruzi. The assay is described as follows: In vivo activity at a dose of 50 mg/kg, i.p., for 5 doses in mice infected with Trypanosoma cruzi, measured as survival days (control 13 days).

The structures appear in SMILES notation.

For `CN(C)c1nc(N)nc(N/N=C/c2ccc([N+](=O)[O-])o2)n1`, the IC50 in assay [1] was 3090 nM; in assay [4], 53 nM; in [6], 5360 nM; with Leishmania donovani [8] it was “Toxic”; in the assay on L6 it was 110000 nM; in the assay on Trypanosoma cruzi [9], 290 nM. This compound also had an inhibition in vivo at 50 mg/kg in the assay on Trypanosoma cruzi [2] of 45%. Moreover, the Survival was 18.3 days in the assay with Mus musculus [3] and 14 days with Trypanosoma cruzi [7]. The same compound yielded a Cured/Infected in the assay with Mus musculus [5] of 0.

As to `CNc1nc(N)nc(N/N=C/c2ccc([N+](=O)[O-])o2)n1`, the IC50 in the assay on Trypanosoma brucei [10] was determined as 80 nM; with Trypanosoma brucei [10] (Trypanosoma brucei), 80 nM; in assay [1], 60 nM; in assay [4] it was 18 nM; in the assay with Trypanosoma brucei [13], 70 nM; in assay [6], 130 nM. Besides, the figures for the IC50 in the assay with Leishmania donovani [16], in the assay with L6 and in the assay on Trypanosoma cruzi [9] were 750 nM, 48900 nM and 390 nM, respectively. Moreover, the Cured/Infected is 2 with Mus musculus [11] and 4 in the assay on Mus musculus [12]. Besides, the Survival in the assay with Mus musculus [3] is above 60 days; with Mus musculus [14] it was above 38.5 days; with Trypanosoma cruzi [17] it was 13 days. In addition, in the assay on Trypanosoma cruzi [15], the inhibition in vivo at 50 mg/kg amounted to 27.8%.
